Values after ≈ are worked out from the molar mass of the structure shown.
What was measured:
Staphylococcus aureus [1] = test: Antimicrobial activity against methicillin-sensitive Staphylococcus aureus by agar dilution method; assay type: functional
In short: (§1)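 MICs against clinical MRSA or MSSA isolates by CLSI agar dilution, with S. aureus ATCC 29213 as control strain. Percentage of susceptible isolates was calculated from the MICs using CLSI breakpoints.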

Staphylococcus aureus [2] = test: Antimicrobial activity against methicillin-sensitive Staphylococcus aureus assessed as susceptible isolates by agar dilution method; assay type: functional; in short: as §1
Staphylococcus aureus [3] = test: Antimicrobial activity against methicillin-resistant Staphylococcus aureus by agar dilution method; assay type: functional; in short: as §1
Staphylococcus aureus [4] = test: Antimicrobial activity against methicillin-resistant Staphylococcus aureus assessed as susceptible isolates by agar dilution method; assay type: functional; in short: as §1
Staphylococcus aureus [5] = test: Antimicrobial activity against Heterovancomycin-resistant Staphylococcus aureus by agar dilution method; assay type: functional
In short: (§2)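 Clinical S. aureus isolates classed as hVISA or VISA by population analysis profiling. MICs by CLSI agar dilution, with S. aureus ATCC 29213 as control strain.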

Staphylococcus aureus [6] = test: Antimicrobial activity against Heterovancomycin-resistant Staphylococcus aureus assessed as susceptible isolates by agar dilution method; assay type: functional
Staphylococcus aureus [7] = test: Antimicrobial activity against vancomycin-resistant Staphylococcus aureus by agar dilution method; assay type: functional; in short: as §2
Staphylococcus aureus [8] = test: Antimicrobial activity against vancomycin-resistant Staphylococcus aureus assessed as susceptible isolates by agar dilution method; assay type: functional
Staphylococcus [9] = test: Antimicrobial activity against Coagulase-negative Staphylococcus by agar dilution method; assay type: functional
In short: (§3)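 CLSI agar dilution MIC testing of clinical isolates of staphylococci and Listeria. S. aureus ATCC 29213 and S. pneumoniae ATCC 49619 served as control strains. The percentage of susceptible isolates was calculated from CLSI breakpoints.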

Staphylococcus [10] = test: Antimicrobial activity against Coagulase-negative Staphylococcus assessed as susceptible isolates by agar dilution method; assay type: functional; in short: as §3
[11] = test system: Streptococcus sp. 'group A'; test: Antimicrobial activity against Group A Streptococcus by agar dilution method; assay type: functional
In short: (§4)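 Clinical isolates of beta-hemolytic streptococci, S. mitis and S. pneumoniae were tested by CLSI methodology, with Mueller-Hinton medium supplemented with 5% lysed horse blood. S. aureus ATCC 29213 and S. pneumoniae ATCC 49619 served as control strains. The percentage of susceptible isolates was derived from CLSI breakpoints.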

[12] = test system: Streptococcus sp. 'group A'; test: Antimicrobial activity against Group A Streptococcus assessed as susceptible isolates by agar dilution method; assay type: functional; in short: as §4
[13] = test system: Streptococcus sp. 'group B'; test: Antimicrobial activity against Group B Streptococcus by agar dilution method; assay type: functional; in short: as §4
[14] = test system: Streptococcus sp. 'group B'; test: Antimicrobial activity against Group B Streptococcus assessed as susceptible isolates by agar dilution method; assay type: functional; in short: as §4
[15] = Antimicrobial activity against Group C Streptococcus by agar dilution method; assay type: functional; settings: Streptococcus sp. 'group C'; in short: as §4
[16] = Antimicrobial activity against Group C Streptococcus assessed as susceptible isolates by agar dilution method; assay type: functional, Streptococcus sp. 'group C'; in short: as §4
[17] = Antimicrobial activity against Group G Streptococcus by agar dilution method; assay type: functional; settings: Streptococcus sp. 'group G'; in short: as §4
[18] = Antimicrobial activity against Group G Streptococcus assessed as susceptible isolates by agar dilution method; assay type: functional, Streptococcus sp. 'group G'; in short: as §4
Streptococcus pneumoniae [19] = test: Antimicrobial activity against Streptococcus pneumoniae by agar dilution method; assay type: functional; in short: as §4
Streptococcus pneumoniae [20] = test: Antimicrobial activity against Streptococcus pneumoniae assessed as susceptible isolates by agar dilution method; assay type: functional; in short: as §4
Corynebacterium sp. [21] = test: Antimicrobial activity against Corynebacterium spp. by agar dilution method; assay type: functional
Listeria monocytogenes [22] = test: Antimicrobial activity against Listeria monocytogenes by agar dilution method; assay type: functional; in short: as §3
Streptococcus mitis [23] = test: Antimicrobial activity against Streptococcus mitis by broth dilution method
Corynebacterium sp. [24] = test: Antimicrobial activity against Corynebacterium spp. assessed as susceptible isolates by agar dilution method; assay type: functional
Listeria monocytogenes [25] = test: Antimicrobial activity against Listeria monocytogenes assessed as susceptible isolates by agar dilution method; assay type: functional; in short: as §3
Streptococcus mitis [26] = test: Antimicrobial activity against Streptococcus mitis assessed as susceptible isolates by agar dilution method; assay type: functional; settings: in the assay text read “broth dilution method” for “agar dilution method”; in short: as §4

Structure (SMILES)	Activity (Staphylococcus aureus [2])	MIC50 (Staphylococcus aureus [5])	MIC90 (Staphylococcus aureus [5])	MIC50 (Staphylococcus aureus [7])	MIC90 (Staphylococcus aureus [7])	MIC50 (Staphylococcus [9])	MIC90 (Staphylococcus [9])	Activity (Staphylococcus [10])	MIC50 [11]	MIC90 [11]	MIC50 [13]	MIC90 [13]	MIC50 [15]	MIC90 [15]	MIC [17]	MIC50 [17]	MIC90 [17]	MIC50 (Streptococcus pneumoniae [19])	MIC90 (Streptococcus pneumoniae [19])	Activity (Streptococcus pneumoniae [20])	other results
CN[C@H](CC(C)C)C(=O)N[C@H]1C(=O)N[C@@H](CC(N)=O)C(=O)N[C@H]2C(=O)N[C@H]3C(=O)N[C@H](C(=O)N[C@H](C(=O)O)c4cc(O)cc(O)c4-c4cc3ccc4O)[C@H](O)c3ccc(c(Cl)c3)Oc3cc2cc(c3O[C@@H]2O[C@H](CO)[C@@H](O)[C@H](O)[C@H]2O[C@H]2C[C@](C)(N)[C@H](O)[C@H](C)O2)Oc2ccc(cc2Cl)[C@H]1O [VANCOMYCIN]	100%	1 µg/mL (≈ 0.69 µM)	2 µg/mL (≈ 1.38 µM)	2 µg/mL (≈ 1.38 µM)	4 µg/mL (≈ 2.76 µM)	1 µg/mL (≈ 0.69 µM)	2 µg/mL (≈ 1.38 µM)	100%	0.25 µg/mL (≈ 0.173 µM)	0.25 µg/mL (≈ 0.173 µM)	0.25 µg/mL (≈ 0.173 µM)	0.25 µg/mL (≈ 0.173 µM)	0.12 µg/mL (≈ 0.0828 µM)	0.5 µg/mL (≈ 0.345 µM)	0.12 µg/mL (≈ 0.0828 µM)	0.12 µg/mL (≈ 0.0828 µM)	0.12 µg/mL (≈ 0.0828 µM)	0.12 µg/mL (≈ 0.0828 µM)	0.25 µg/mL (≈ 0.173 µM)	100%	MIC50 (Staphylococcus aureus [1]): 1 µg/mL (≈ 0.69 µM); MIC90 (Staphylococcus aureus [1]): 1 µg/mL (≈ 0.69 µM); MIC50 (Staphylococcus aureus [3]): 1 µg/mL (≈ 0.69 µM); MIC90 (Staphylococcus aureus [3]): 1 µg/mL (≈ 0.69 µM); Activity (Staphylococcus aureus [4]): 100%; Activity (Staphylococcus aureus [6]): 96%; Activity (Staphylococcus aureus [8]): 52%; Activity [12]: 100%; Activity [14]: 100%; MIC [15]: 0.12 µg/mL (≈ 0.0828 µM); Activity [16]: 100%; Activity [18]: 100%; MIC50 (Corynebacterium sp. [21]): 0.25 µg/mL (≈ 0.173 µM); MIC90 (Corynebacterium sp. [21]): 0.5 µg/mL (≈ 0.345 µM); MIC (Listeria monocytogenes [22]): 1 µg/mL (≈ 0.69 µM); MIC50 (Listeria monocytogenes [22]): 1 µg/mL (≈ 0.69 µM); MIC90 (Listeria monocytogenes [22]): 1 µg/mL (≈ 0.69 µM); MIC50 (Streptococcus mitis [23]): 1 µg/mL (≈ 0.69 µM)
COc1c(N2C[C@@H]3CCCN[C@@H]3C2)c(F)cc2c(=O)c(C(=O)O)cn(C3CC3)c12 [MOXIFLOXACIN]	92%	4 µg/mL (≈ 9.96 µM)	4 µg/mL (≈ 9.96 µM)	8 µg/mL (≈ 19.9 µM)	8 µg/mL (≈ 19.9 µM)	0.25 µg/mL (≈ 0.623 µM)	8 µg/mL (≈ 19.9 µM)	55%	0.25 µg/mL (≈ 0.623 µM)	0.5 µg/mL (≈ 1.25 µM)	0.25 µg/mL (≈ 0.623 µM)	0.5 µg/mL (≈ 1.25 µM)	0.25 µg/mL (≈ 0.623 µM)	0.5 µg/mL (≈ 1.25 µM)	0.25 µg/mL (≈ 0.623 µM)	0.25 µg/mL (≈ 0.623 µM)	0.5 µg/mL (≈ 1.25 µM)	0.25 µg/mL (≈ 0.623 µM)	0.25 µg/mL (≈ 0.623 µM)	100%	Activity (Staphylococcus aureus [4]): 4%; Activity (Staphylococcus aureus [6]): 8%; MIC (Staphylococcus aureus [7]): 8 µg/mL (≈ 19.9 µM); Activity (Staphylococcus aureus [8]): 0%; MIC [11]: 0.25 µg/mL (≈ 0.623 µM); MIC [13]: 0.25 µg/mL (≈ 0.623 µM); MIC [15]: 0.25 µg/mL (≈ 0.623 µM); MIC50 (Corynebacterium sp. [21]): 1 µg/mL (≈ 2.49 µM); MIC90 (Corynebacterium sp. [21]): 8 µg/mL (≈ 19.9 µM); MIC (Listeria monocytogenes [22]): 0.5 µg/mL (≈ 1.25 µM); MIC50 (Listeria monocytogenes [22]): 0.5 µg/mL (≈ 1.25 µM); MIC90 (Listeria monocytogenes [22]): 1 µg/mL (≈ 2.49 µM); MIC50 (Streptococcus mitis [23]): 0.25 µg/mL (≈ 0.623 µM)
COc1cc(Cc2cnc(N)nc2N)cc(/C=C/C(=O)N2N=Cc3ccccc3C2c2cnc(N(C)C)nc2)c1OC (stereo not given)	100%	0.25 µg/mL (≈ 0.442 µM)	0.25 µg/mL (≈ 0.442 µM)	0.25 µg/mL (≈ 0.442 µM)	0.5 µg/mL (≈ 0.884 µM)	0.06 µg/mL (≈ 0.106 µM)	8 µg/mL (≈ 14.1 µM)	86%	0.06 µg/mL (≈ 0.106 µM)	0.06 µg/mL (≈ 0.106 µM)	0.06 µg/mL (≈ 0.106 µM)	0.12 µg/mL (≈ 0.212 µM)	0.06 µg/mL (≈ 0.106 µM)	0.06 µg/mL (≈ 0.106 µM)	0.06 µg/mL (≈ 0.106 µM)	0.06 µg/mL (≈ 0.106 µM)	0.06 µg/mL (≈ 0.106 µM)	0.12 µg/mL (≈ 0.212 µM)	0.25 µg/mL (≈ 0.442 µM)	100%	MIC50 (Staphylococcus aureus [1]): 0.03 µg/mL (≈ 0.053 µM); MIC90 (Staphylococcus aureus [1]): 0.03 µg/mL (≈ 0.053 µM); MIC50 (Staphylococcus aureus [3]): 0.06 µg/mL (≈ 0.106 µM); MIC90 (Staphylococcus aureus [3]): 0.25 µg/mL (≈ 0.442 µM); MIC [11]: 0.06 µg/mL (≈ 0.106 µM); Activity [12]: 100%; MIC [13]: 0.06 µg/mL (≈ 0.106 µM); Activity [14]: 100%; Activity [16]: 100%; Activity [18]: 100%; MIC50 (Corynebacterium sp. [21]): 0.12 µg/mL (≈ 0.212 µM); MIC90 (Corynebacterium sp. [21]): 4 µg/mL (≈ 7.07 µM); Activity (Corynebacterium sp. [24]): 83%; MIC (Listeria monocytogenes [22]): 0.03 µg/mL (≈ 0.053 µM); MIC50 (Listeria monocytogenes [22]): 0.03 µg/mL (≈ 0.053 µM); MIC90 (Listeria monocytogenes [22]): 0.03 µg/mL (≈ 0.053 µM); Activity (Listeria monocytogenes [25]): 100%; Activity (Streptococcus mitis [26]): 100%; MIC50 (Streptococcus mitis [23]): 0.03 µg/mL (≈ 0.053 µM)
